Substrate: O=c1[nH]c(=O)n([C@H]2C[C@H](O)[C@@H](CO)O2)cc1[N+](=O)[O-]
Assay: Activity of Escherichia coli thymidine phosphorylase
How it was run: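 Recombinant E. coli TP (0.00883 U per 0.2 ml) added to start a continuous spectrophotometric assay. Mix: 0.13 mM 5-nitro-2'-deoxyuridine substrate in 0.1 M potassium phosphate, pH 7.4, 25 °C, read at 355 nm in a microplate. Initial velocity compared with the mean of at least two no-inhibitor controls. Where derived, IC50 used at least five concentrations spanning the value.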

B1: Thymidine phosphorylase (Escherichia coli K-12), P07650 (protein)
chain: MFLAQEIIRKKRDGHALSDEEIRFFINGIRDNTISEGQIAALAMTIFFHDMTMPERVSLTMAMRDSGTVLDWKSLHLNGPIVDKHSTGGVGDVTSLMLGPMVAACGGYIPMISGRGLGHTGGTLDKLESIPGFDIFPDDNRFREIIKDVGVAIIGQTSSLAPADKRFYATRDITATVDSIPLITASILAKKLAEGLDALVMDVKVGSGAFMPTYELSEALAEAIVGVANGAGVRTTALLTDMNQVLASSAGNAVEVREAVQFLTGEYRNPRLFDVTMALCVEMLISGKLAKDDAEARAKLQAVLDNGKAAEVFGRMVAAQKGPTDFVENYAKYLPTAMLTKAVYADTEGFVSEMDTRALGMAVVAMGGGRRQASDTIDYSVGFTDMARLGDQVDGQRPLAVIHAKDENNWQEAAKAVKAAIKLADKAPESTPTVYRRISE
For B1, the kcat was 20 s⁻¹.

Source: ChEMBL document CHEMBL1156686, “Xanthine oxidase-activated prodrugs of thymidine phosphorylase inhibitors” (Eur J Med Chem, 2008)
